Assay [1] has as its target T1, GABA-A receptor; alpha-3/beta-3/gamma-2 (Homo sapiens, UniProt P18507+P28472+P34903).
T1 sequence (P18507 whole entry): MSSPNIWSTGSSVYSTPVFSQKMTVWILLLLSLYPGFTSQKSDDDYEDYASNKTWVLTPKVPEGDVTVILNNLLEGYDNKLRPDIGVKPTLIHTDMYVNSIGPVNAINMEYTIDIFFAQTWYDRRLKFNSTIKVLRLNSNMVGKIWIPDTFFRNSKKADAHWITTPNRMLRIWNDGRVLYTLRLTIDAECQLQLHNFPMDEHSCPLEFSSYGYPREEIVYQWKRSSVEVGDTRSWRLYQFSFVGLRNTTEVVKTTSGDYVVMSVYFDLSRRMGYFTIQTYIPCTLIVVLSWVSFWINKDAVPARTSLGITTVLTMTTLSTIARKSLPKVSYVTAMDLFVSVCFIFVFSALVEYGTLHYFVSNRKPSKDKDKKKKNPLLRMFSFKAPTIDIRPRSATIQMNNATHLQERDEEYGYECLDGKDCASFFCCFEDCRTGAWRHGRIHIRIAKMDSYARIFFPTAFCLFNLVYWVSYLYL
T1 sequence (P28472 whole entry): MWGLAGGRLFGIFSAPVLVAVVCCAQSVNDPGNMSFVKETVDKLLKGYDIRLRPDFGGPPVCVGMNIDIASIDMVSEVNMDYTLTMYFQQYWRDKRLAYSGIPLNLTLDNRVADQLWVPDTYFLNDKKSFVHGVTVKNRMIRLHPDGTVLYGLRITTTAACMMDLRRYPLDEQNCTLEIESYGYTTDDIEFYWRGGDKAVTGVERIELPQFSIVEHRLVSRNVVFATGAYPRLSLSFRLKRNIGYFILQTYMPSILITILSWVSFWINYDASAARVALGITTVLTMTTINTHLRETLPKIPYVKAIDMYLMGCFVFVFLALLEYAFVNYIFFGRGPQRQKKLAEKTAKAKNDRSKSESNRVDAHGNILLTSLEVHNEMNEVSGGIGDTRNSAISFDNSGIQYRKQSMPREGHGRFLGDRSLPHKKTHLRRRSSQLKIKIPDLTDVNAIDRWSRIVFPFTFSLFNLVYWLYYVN
T1 sequence (P34903 whole entry): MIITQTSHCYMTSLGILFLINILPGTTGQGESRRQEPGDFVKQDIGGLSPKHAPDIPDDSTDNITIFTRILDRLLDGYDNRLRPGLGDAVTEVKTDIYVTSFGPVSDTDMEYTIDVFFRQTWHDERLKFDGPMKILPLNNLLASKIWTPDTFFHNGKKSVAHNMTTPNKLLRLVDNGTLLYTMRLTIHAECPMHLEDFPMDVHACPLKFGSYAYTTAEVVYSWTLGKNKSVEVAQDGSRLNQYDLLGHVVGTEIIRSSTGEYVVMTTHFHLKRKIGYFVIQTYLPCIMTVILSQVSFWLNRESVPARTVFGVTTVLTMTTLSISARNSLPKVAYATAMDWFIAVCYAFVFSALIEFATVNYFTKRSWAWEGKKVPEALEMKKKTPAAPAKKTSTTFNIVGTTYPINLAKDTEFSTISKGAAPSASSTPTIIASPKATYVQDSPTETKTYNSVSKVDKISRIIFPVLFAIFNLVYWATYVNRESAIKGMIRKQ
Nature of the assay: Displacement of [3H]-Ro- 15-1788 from human GABA-A alpha-3-beta-3-gamma-2 receptor subunits expressed in Xenopus oocytes. Format: cell-based, Oocyte. The gist of the method:
(§1)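 Radioligand displacement of [3H]Ro 15-1788 from recombinant human GABA-A receptor subtypes. Ki values are the mean of at least two independent determinations, with SEM given where at least three were performed.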

Assay [2] addresses GABA-A receptor; alpha-2/beta-3/gamma-2 (Homo sapiens) (UniProt P18507+P28472+P47869). Briefly: Percentage modulation of submaximal (EC20) response to GABA in Xenopus oocytes expressing human GABA-A alpha-2-beta-3-gamma-2 subunits. As to conditions: Oocyte. Format: cell-based. The procedure, abridged:
(§2)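 Two-electrode voltage clamp on Xenopus laevis oocytes transiently expressing human GABA-A receptor subtypes. Modulation of the submaximal GABA (EC20) ion current is expressed as a percentage. Values are the arithmetic mean ± SEM from at least three independent cells.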

Assay [3] addresses GABA-A receptor; alpha-3/beta-3/gamma-2 (Homo sapiens) (UniProt P18507+P28472+P34903). Nature of the assay: Percentage modulation of submaximal (EC20) response to GABA in Xenopus oocytes expressing human GABA-A alpha-3-beta-3-gamma-2 subunits. Format: cell-based. As to conditions: Oocyte. The gist of the method:
as §2

For assay [4], the target named is T2, GABA-A receptor; alpha-2/beta-3/gamma-2 (Homo sapiens, UniProt P18507+P28472+P47869).
T2 sequence (P18507 whole entry): T1 sequence (P18507 whole entry)
T2 sequence (P28472 whole entry): T1 sequence (P28472 whole entry)
T2 sequence (P47869 whole entry): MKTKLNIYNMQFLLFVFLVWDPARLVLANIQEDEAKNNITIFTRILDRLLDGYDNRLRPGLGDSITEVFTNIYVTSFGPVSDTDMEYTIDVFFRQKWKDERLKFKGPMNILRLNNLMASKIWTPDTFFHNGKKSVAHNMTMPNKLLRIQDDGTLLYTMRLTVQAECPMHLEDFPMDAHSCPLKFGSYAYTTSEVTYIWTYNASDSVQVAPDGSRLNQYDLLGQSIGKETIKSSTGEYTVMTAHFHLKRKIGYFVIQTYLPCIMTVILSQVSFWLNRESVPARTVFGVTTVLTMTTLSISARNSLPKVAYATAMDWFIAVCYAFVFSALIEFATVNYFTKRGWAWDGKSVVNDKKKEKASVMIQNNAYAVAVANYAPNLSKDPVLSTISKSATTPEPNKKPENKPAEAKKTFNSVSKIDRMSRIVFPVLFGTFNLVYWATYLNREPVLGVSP
Nature of the assay: Displacement of [3H]-Ro- 15-1788 from human GABA-A alpha-2-beta-3-gamma-2 receptor subunits expressed in Xenopus oocytes. Type of assay: cell-based, Oocyte. The gist of the method: as §1
In general terms: Loss of bound radioactivity is the signal in a displacement assay; it reports binding, not function.

The target in assay [5] is GABA-A receptor; alpha-5/beta-3/gamma-2 (Homo sapiens) (UniProt P18507+P28472+P31644). Nature of the assay: Percentage modulation of submaximal (EC20) response to GABA in Xenopus oocytes expressing human GABA-A alpha-5-beta-3-gamma-2 subunits. Format: cell-based. As to conditions: Oocyte. The procedure, abridged:
as §2

Assay [6] concerns the target T3, GABA-A receptor; alpha-5/beta-3/gamma-2 (Homo sapiens, UniProt P18507+P28472+P31644).
T3 sequence (P18507 whole entry): T1 sequence (P18507 whole entry)
T3 sequence (P28472 whole entry): T1 sequence (P28472 whole entry)
T3 sequence (P31644 whole entry): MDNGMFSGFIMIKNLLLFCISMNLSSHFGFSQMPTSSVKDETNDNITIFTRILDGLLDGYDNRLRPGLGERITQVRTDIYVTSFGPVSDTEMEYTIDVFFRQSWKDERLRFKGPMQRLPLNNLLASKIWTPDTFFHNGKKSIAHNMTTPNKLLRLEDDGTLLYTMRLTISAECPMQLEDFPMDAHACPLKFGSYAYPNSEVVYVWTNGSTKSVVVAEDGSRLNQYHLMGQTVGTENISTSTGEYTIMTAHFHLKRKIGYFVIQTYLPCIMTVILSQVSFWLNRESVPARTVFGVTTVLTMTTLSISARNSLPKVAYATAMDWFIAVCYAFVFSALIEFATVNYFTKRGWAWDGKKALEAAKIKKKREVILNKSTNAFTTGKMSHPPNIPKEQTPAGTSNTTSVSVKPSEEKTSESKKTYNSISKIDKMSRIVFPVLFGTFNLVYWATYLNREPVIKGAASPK
Nature of the assay: Displacement of [3H]-Ro- 15-1788 from human GABA-A alpha-5-beta-3-gamma-2 receptor subunits expressed in Xenopus oocytes. Format: cell-based, Oocyte. The procedure, abridged: as §1

Assay [7] concerns the target T4, GABA-A receptor; alpha-1/beta-3/gamma-2 (Homo sapiens, UniProt P14867+P18507+P28472).
T4 sequence (P14867 whole entry): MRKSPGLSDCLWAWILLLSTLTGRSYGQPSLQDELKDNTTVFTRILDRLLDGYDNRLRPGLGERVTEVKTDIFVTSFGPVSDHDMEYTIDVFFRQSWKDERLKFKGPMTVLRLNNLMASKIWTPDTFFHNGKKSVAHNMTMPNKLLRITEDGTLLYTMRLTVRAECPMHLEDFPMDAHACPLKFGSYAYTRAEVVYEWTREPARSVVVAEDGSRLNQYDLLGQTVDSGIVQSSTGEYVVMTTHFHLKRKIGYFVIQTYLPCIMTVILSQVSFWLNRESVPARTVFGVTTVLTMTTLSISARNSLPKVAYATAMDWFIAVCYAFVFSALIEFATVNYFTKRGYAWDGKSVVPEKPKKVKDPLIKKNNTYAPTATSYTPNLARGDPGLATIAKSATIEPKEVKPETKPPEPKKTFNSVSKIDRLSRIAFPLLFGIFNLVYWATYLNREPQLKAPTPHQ
T4 sequence (P18507 whole entry): T1 sequence (P18507 whole entry)
T4 sequence (P28472 whole entry): T1 sequence (P28472 whole entry)
Briefly: Displacement of [3H]-Ro- 15-1788 from human GABA-A alpha-1-beta-3-gamma-2 receptor subunits expressed in Xenopus oocytes. Format: cell-based, Oocyte. The procedure, abridged: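 Radioligand binding to recombinant human GABA-A receptor subtypes, measuring displacement of [3H]Ro 15-1788. Ki values are the mean of at least two independent determinations, with SEM given where at least three were performed.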

For assay [8], the target named is GABA-A receptor; alpha-1/beta-3/gamma-2 (Homo sapiens) (UniProt P14867+P18507+P28472). Nature of the assay: Percentage modulation of submaximal (EC20) response to GABA in Xenopus oocytes expressing human GABA-A alpha-1-beta-3-gamma-2 subunits. Type of assay: cell-based. As to conditions: Oocyte. The gist of the method: as §2

Structures are written as SMILES.

What is called Ki is a measure of affinity in units of concentration, obtained from inhibition or displacement.

With `Cc1cc(-c2nnc3c4ccccc4c(OCc4cnnn4C)nn23)no1`, the inhibition constant Ki in assay [1] was 5.2 nM; in assay [4], 2.8 nM; in assay [6] it was 2 nM; in assay [7], 4.2 nM. Further, the Efficacy in assay [2] was -25%; in assay [3] it was -6%; in assay [5], -33%; in assay [8], -8%.
Take `Cc1cc(-c2nnc3c4ccccc4c(OCc4ccccn4)nn23)no1`: the inhibitory constant (Ki) worked out at 0.96 nM in assay [1], 1.5 nM in assay [4], 0.62 nM in assay [6] and 0.93 nM in assay [7]. Also, the Efficacy is -4% in assay [3], -46% in assay [5] and -2% in assay [8].
For the compound `Cc1cccc(COc2nn3c(-c4ccoc4)nnc3c3c2C2CCC3CC2)n1`, the Ki in assay [1] was 40 nM; in assay [4], 63 nM; in assay [6] it was 3.1 nM; in assay [7] it was 250 nM. Also, the Efficacy in assay [2] is -6%; in assay [3], -4%; in assay [5], -24%.
As to `Cc1cccc(COc2nn3c(-c4ccccc4)nnc3c3c2C2CCC3CC2)n1`, the inhibition constant Ki in assay [1] was 25 nM; in assay [4], 46 nM; in assay [6], 2.9 nM; in assay [7] it was 170 nM. For the same compound, in assay [5], the Efficacy was determined as 15%.
On the same counts, the results for `Cc1cccc(COc2nn3c(-c4cc(C)on4)nnc3c3ccccc23)n1` are 1.3 nM, 1.6 nM, 0.79 nM, 0.88 nM and -15%.
`Cc1cccc(COc2nn3c(-c4ccsc4)nnc3c3c2C2CCC3CC2)n1`: the inhibition constant (Ki) is 48 nM in assay [1], 110 nM in assay [4], 3.7 nM in assay [6] and 270 nM in assay [7]. In addition, the Efficacy in assay [2] came to 9%; in assay [3], 38%; in assay [8] it was 17%.
Turning to `Cc1cc(-c2nnc3c4ccccc4c(OCc4cn(C)nn4)nn23)no1`, the Ki in assay [1] amounted to 0.61 nM; in assay [4] it was 0.58 nM; in assay [6], 0.66 nM; in assay [7], 0.88 nM. Besides, the Efficacy in assay [2] is 12%; in assay [3], 4%; in assay [5], -29%; in assay [8], -4%.
As to `CNC1=Nc2ccc(Cl)cc2C(c2ccccc2)=[N+]([O-])C1`, the Efficacy in assay [2] stood at 101%; in assay [3], 173%; in assay [8], 165%.
In the case of `Cc1cccc(COc2nn3c(-c4nc(C)no4)nnc3c3c2C2CCC3CC2)n1`, the inhibition constant Ki was 7.6 nM in assay [1], 17 nM in assay [4], 1.1 nM in assay [6] and 74 nM in assay [7]. Also, the Efficacy in assay [2] was -10%; in assay [3], -21%; in assay [5], -35%; in assay [8], -15%.
As to `Cc1cc(-c2nnc3c4ccccc4c(OCc4cnn(C)n4)nn23)no1`, the Ki came to 0.8 nM in assay [1], 0.64 nM in assay [4], 0.87 nM in assay [6] and 1.3 nM in assay [7]. For the same compound, the Efficacy is 9% in assay [2], -3% in assay [3], -35% in assay [5] and -5% in assay [8].
In the case of `CCc1c(C(=O)OC)ncc2[nH]c3cc(OC)c(OC)cc3c12`, the Ki amounted to 10 nM in assay [1], 11 nM in assay [4], 2.3 nM in assay [6] and 16 nM in assay [7]. For the same compound, the Efficacy in assay [2] is -34%; in assay [3] it was -52%; in assay [5], -52%; in assay [8], -36%.
Consider `Cc1cccc(COc2nn3c(-c4cc(C)on4)nnc3c3c2C2CCC3CC2)n1`, for which the Ki in assay [1] came out at 41 nM; in assay [4] it was 86 nM; in assay [6], 4.6 nM; in assay [7] it was 280 nM. Further, the Efficacy in assay [2] was 15%; in assay [3] it was -1%; in assay [5] it was -29%.

The record behind these values is ChEMBL document CHEMBL1149152, “Selective, orally active gamma-aminobutyric acidA alpha5 receptor inverse agonists as cognition enhancers” (J Med Chem, 2004).
